In ChEMBL document CHEMBL1123258 (J Med Chem, 1986):
Converted amounts (≈) assume the structure as drawn. “And” between values parts separate entries of the source, which are not always exact repeats. Identical values can stand only once.

Assays:
L1210 [1] = test: Compound was evaluated for the inhibition of DNA synthesis in leukemia L1210 cells; type: functional; conditions: Mus musculus, read-out: ED50 (the source's name)
How it was run: (§1)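 Actively growing L1210 cells exposed to drug for 3 h; drug dissolved first in Me₂SO, final 1% Me₂SO. Read-out is incorporation of [³H]thymidine into DNA or [³H]uridine into RNA. ED50 is the concentration giving 50% inhibition.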

L1210 [2] = test: Compound was evaluated for the inhibition of RNA synthesis in leukemia L1210 cells; type: functional; conditions: Mus musculus, read-out: ED50 (the source's name); how it was run: as §1
[3] = Compound was evaluated for the percentage of hydrolysis product (aglycon) formed at pH of 7; type: ADME; conditions: pH 7
How it was run: (§2)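 Stock solutions at 0.6 mg/mL in CH3CN (or CH3OH) were diluted 1:1 with phosphate buffer (pH 7), citrate buffer (pH 4) or 0.1 N HCl-KCl (pH 2). They were held at 23 °C for 22 h, then analysed by reverse-phase HPLC in 0.1 M NaH2PO4-CH3CN (75:25) with 254 nm absorbance. Each value is the amount detected at that time divided by the total detected at start.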

[4] = Compound was evaluated for its stability after 22 hr in solution at pH of 2; type: physicochemical; conditions: pH 2, read-out: Recovery; how it was run: as §2
[5] = Compound was evaluated for the percentage of hydrolysis of compound 2 formed at pH of 4; type: ADME; conditions: pH 4; how it was run: as §2
Mus musculus = species on record: Mus musculus; test: Compound was evaluated for the antitumor efficacy at optimal dose against P388 in mice; type: functional
How it was run: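 Mice given 10⁶ P388 leukemia cells ip on day 0, then dosed ip on day 1 at the optimal dose. Efficacy expressed as % T/C, the mean survival time of treated over control mice; ≥120% counts as active.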

[6] = Compound was evaluated for the percentage of hydrolysis of compound 2 formed at pH of 2; type: ADME; conditions: pH 2; how it was run: as §2
[7] = Compound was evaluated for the overall absorbance loss at pH of 4; type: ADME; conditions: pH 4; how it was run: as §2
P388/S = test: Compound was evaluated for the growth inhibition of P388/S cells.; type: functional, cell-based; conditions: Mus musculus
How it was run: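 P388/S is the sensitive line routinely used in screening. Cells were exposed to drug for 48 h before IC50 was determined.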

[8] = Compound was evaluated for the overall absorbance loss at pH of 2; type: ADME; conditions: pH 2; how it was run: as §2
[9] = Compound was evaluated for the percentage of hydrolysis product (aglycon) formed at pH of 4; type: ADME; conditions: pH 4; how it was run: as §2
[10] = Compound was evaluated for the percentage of hydrolysis of compound 2 formed at pH of 7; type: ADME; conditions: pH 7; how it was run: as §2
[11] = Compound was evaluated for the overall absorbance loss at pH of 7; type: ADME; conditions: pH 7; how it was run: as §2
[12] = Compound was evaluated for the percentage of hydrolysis product (aglycon) formed at pH of 2; type: ADME; conditions: pH 2; how it was run: as §2
[13] = Compound was evaluated for the change in Tm of isolated helical DNA in solution; type: ADME
How it was run: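 Thermal denaturation of calf thymus DNA, 5.2 × 10⁻⁵ M (P), with drug at 5.2 × 10⁻⁶ M, in 0.01 M phosphate buffer pH 7 with EDTA and 5% Me₂SO. ΔTm = Tm of DNA–drug complex minus Tm of DNA alone.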

HeLa [14] = test: (§3) Compound was evaluated for the inhibition of colony formation in HeLa cells; type: functional, Mus musculus; conditions: Homo sapiens, read-out: ID50 (the source's name)
How it was run: (§4)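 Exponentially growing HeLa cells exposed to drug for 24 h, then plated at 50 cells/mL in drug-free medium. Colonies grown 7–10 days at 37 °C in humidified 95:5 air/CO₂, then scored. ID50 is the concentration giving 50% inhibition of colony growth.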

P388 = test: Compound was evaluated for the growth inhibition of P388/S, cells.; type: functional, cell-based; conditions: Mus musculus
How it was run: (§5)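 Growth of P388/S cells, the routine screening line, and of the P388/ADR resistant subline measured after 48-h drug exposure. IC50 is the concentration giving 50% growth inhibition.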

[15] = Compound was evaluated for the percentage of hydrolysis product formed at pH of 7; type: ADME; conditions: pH 7; how it was run: as §2
[16] = Compound was evaluated for its stability after 22 hr in solution at pH of 7; type: physicochemical; conditions: pH 7, read-out: Recovery; how it was run: as §2
[17] = Compound was evaluated for its stability after 22 hr in solution at pH of 4; type: physicochemical; conditions: pH 4, read-out: Recovery; how it was run: as §2
[18] = Compound was evaluated for the percentage of hydrolysis product formed at pH of 4; type: ADME; conditions: pH 4; how it was run: as §2
[19] = Compound was evaluated for the percentage of hydrolysis product formed at pH of 2; type: ADME; conditions: pH 2; how it was run: as §2
HeLa [20] = test: as §3; type: functional; conditions: Homo sapiens, read-out: ID50 (the source's name); how it was run: as §4
[21] = Resistance index was measured as ratio of IC50 of P388/ADR to that of P388/S
P388/ADR = test: Compound was evaluated for the growth inhibition of P388/ADR cells.; type: functional, cell-based; conditions: Mus musculus; how it was run: as §5
[22] = Partition coefficient in octanol-phosphate buffer at pH 7.4; type: physicochemical
How it was run: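 Drug partitioned between octanol and phosphate buffer pH 7.4. Concentrations in each phase measured by UV absorbance; log P is the log of organic-phase over aqueous-phase concentration.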

Row | EC50 (L1210 [1]) [nM] | EC50 (L1210 [2]) [nM] | Change in Tm [13] | IC50 (P388) [nM] | SMILES | remaining at 22 h [4] [%] | T/C (Mus musculus) | Absorbance [7] [%] | Absorbance [8] [%] | Absorbance [11] [%] | further results
1 | 1600 | 580 | 12.8 | 68 | COc1cccc2c1C(=O)c1c(O)c3c(c(O)c1C2=O)C[C@@](O)(C(=O)CO)C[C@@H]3O[C@H]1C[C@H](N)[C@H](O)[C@H](C)O1 [DOXORUBICIN] | – | 182% and 273% | – | – | – | IC50 (HeLa [14]): 0.019 µg/mL (≈ 0.035 µM)
2 | 5200 | 810 | 10.7 | 230 | COc1cccc2c1C(=O)c1c(O)c3c(c(O)c1C2=O)C[C@@](O)(C(=O)CO)C[C@@H]3OC1CC(NCCO)C(O)C(C)O1 (stereo partly specified) | – | 157% and 205% | – | – | – | IC50 (HeLa [20]): 0.031 µg/mL (≈ 0.0528 µM); Ratio [21]: 17; IC50 (P388/ADR): 3900 nM; logD [22]: 0.19

More lines, now with the values behind:

Row | SMILES | EC50 (L1210 [1]) [nM] | EC50 (L1210 [2]) [nM] | Change in Tm [13] | IC50 (P388) [nM] | remaining at 22 h [4] [%] | T/C (Mus musculus) | Absorbance [7] [%] | Absorbance [8] [%] | Absorbance [11] [%] | further results
3 | COc1cccc2c1C(=O)c1c(O)c3c(c(O)c1C2=O)C[C@@](O)(C(=O)CO)C[C@@H]3OC1CC2C(OC(CO)N2CCO)C(C)O1 (stereo partly specified) | 650 | 120 | – | – | – | – | – | – | – | –
4 | COc1cccc2c1C(=O)c1c(O)c3c(c(O)c1C2=O)C[C@@](O)(C(=O)CO)C[C@@H]3OC1CC(N2CCOCC2C#N)C(O)C(C)O1 (stereo partly specified) | 3 | 0.53 | 8.7 | – | 10 | 262% and 233% | 37 | 67 | 17 | Hydrolysis [3]: 0.3%; Hydrolysis [5]: 8%; Hydrolysis [6]: 7%; IC50 (P388/S): 0.16 nM; Hydrolysis [9]: 0.1%; Hydrolysis [10]: 0.8%; Hydrolysis [12]: 8%
5 | COc1cccc2c1C(=O)c1c(O)c3c(c(O)c1C2=O)C[C@@](O)(C(=O)CO)C[C@@H]3OC1CC(N2CCOCC2)C(O)C(C)O1 (stereo partly specified) | – | – | – | – | 96 | – | 12 | 4 | 4 | Hydrolysis [15]: < 1%; remaining at 22 h [16]: 90%; remaining at 22 h [17]: 88%; Hydrolysis [18]: < 1%; Hydrolysis [19]: < 1%
